Shown are actives, neighbours in structure and some others; about 4.6% of the full set was active somewhere.
OX1R antag-1 – blocks the human orexin 1 receptor; O43613; CHO/OX1R cells, Fluo-8 calcium fluorescence, orexin A; inhibition, % at 5 µM; 330,000 tested, 0.43% active;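 active = inhibition above its plate's threshold, mean inhibition of all tested compounds on the plate plus 3 SD, cut at about 37% in these data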;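 note: 0% = orexin A challenge wells and 100% = SB-334867-A antagonist wells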
OX1R antag-2 – antagonists of human orexin 1 receptor (OX1R). O43613. OX1R-expressing cells, FRET antagonist read-out. inhibition, % at 6.6 µM. 330,000 tested, 1.8% active. AID 485270; in the data active = inhibition mostly above about 38%, no sharp cut-off; inactive = mostly below about 40%;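 note: 0% = agonist challenge alone and 100% = reference antagonist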
TAAR1 antag – antagonists of human TAAR1; 360,000 tested, 1.5% active; AID 624466; inhibition, % at 3 µM; CHO RD-HGA16 TAAR1, Fluo-8 calcium fluorescence, antagonist; Q96RJ0;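 active = inhibition above a per-plate cutoff, the mean inhibition of test compounds on that plate plus 3 SD, cut at about 49% in these data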;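 note: 0% = DMSO plus EC80 beta-PEA response and 100% = DMSO alone without agonist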
Target sequence (Q96RJ0 whole entry, looked up): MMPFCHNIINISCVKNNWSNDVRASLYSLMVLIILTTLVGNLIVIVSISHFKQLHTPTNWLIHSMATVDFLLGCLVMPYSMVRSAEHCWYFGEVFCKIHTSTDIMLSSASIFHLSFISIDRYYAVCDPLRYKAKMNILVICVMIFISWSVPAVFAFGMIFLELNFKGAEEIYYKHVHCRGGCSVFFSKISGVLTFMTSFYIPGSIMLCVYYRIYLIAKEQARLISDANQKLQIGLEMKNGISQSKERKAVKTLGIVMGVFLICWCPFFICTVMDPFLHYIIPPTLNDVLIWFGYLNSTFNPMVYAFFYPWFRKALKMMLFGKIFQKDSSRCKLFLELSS
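Test system: CHO RD-HGA16 cells bearing hTAAR1 | Reagent: β-PEA, EC80 | Compound dosing: 3 µM, single point | Schedule: Dye loading 75 min at 37 °C, then 30 min room temperature | Signal: Calcium fluorescence with Fluo-8 | Evaluation: Percent inhibition of PEA-evoked calcium signal, max/basal emission ratio | Control set: DMSO-only wells and EC80 β-PEA-stimulated wells | Repeats: Singlicate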
GPR7 antag – antagonists of human GPR7 (neuropeptides B/W receptor 1) | P48145 | GPR7-expressing cells, fluorescence antagonist assay | inhibition, % at 4.4 µM | 290,000 tested, 1.1% active | AID 1861; in the data active = inhibition above about 16%, passing the limit was not always enough;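 note: cells stimulated with the agonist NPW; 0% = agonist with vehicle and 100% = vehicle without agonist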
Target sequence (P48145 whole entry, looked up): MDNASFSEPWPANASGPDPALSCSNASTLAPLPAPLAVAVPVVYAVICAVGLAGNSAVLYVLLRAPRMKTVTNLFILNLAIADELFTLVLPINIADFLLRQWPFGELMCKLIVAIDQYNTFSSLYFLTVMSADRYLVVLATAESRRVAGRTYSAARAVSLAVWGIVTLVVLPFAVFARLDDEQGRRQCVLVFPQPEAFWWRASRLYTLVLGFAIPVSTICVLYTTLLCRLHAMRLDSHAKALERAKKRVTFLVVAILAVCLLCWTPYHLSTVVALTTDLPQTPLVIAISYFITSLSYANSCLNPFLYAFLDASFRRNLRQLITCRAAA
TAAR1 ag – agonists of human TAAR1 | 360,000 tested, 0.99% active | Q96RJ0 | activation, % at 3 µM | AID 624467 | CHO RD-HGA16 TAAR1, Fluo-8 calcium fluorescence; vehicle wells 0%, saturating PEA agonist 100%;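 active = activation above the mean activation of all test compounds in the run plus 3 SD, cut at about 38% in these data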
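System: CHO-derived RD-HGA16 cells with stable Gα16 and human TAAR1. Times: 17-24 h plating, Fluo-8 75 min 37 °C, 30 min RT. Measured by: calcium-sensitive Fluo-8 signal, excitation 470-495, emission 515-575 nm. Read-out basis: % activation relative to PEA EC100 response. Control set: DMSO and PEA EC100. Repeats: no replicates (n 1).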
CHO parental Ca – counter-screen: ATP calcium response change in parental CHO cells; inhibition, % at 5.6 µM; 330,000 tested, 0.63% active; parental CHO-K1, ATP-induced calcium, Fluo-8 fluorescence;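 active = inhibition above that plate's mean sample inhibition plus 3 SD, cut at about 26% in these data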;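 note: 0% = ATP-challenged DMSO wells and 100% = DMSO wells without ATP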
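material = parental CHO cells | also added = ATP as calcium-mobilizing challenge | dosing = single point at 5.6 µM | detection = intracellular calcium via Fluo-8 no-wash fluorescent dye | read-out = % inhibition | benchmarks = low control ATP plus DMSO, high control DMSO only | repeats = one well per compound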
Numbers without * were called inactive; . = no result shown; ! = not active in a repeat.

SMILES	OX1R antag-1	OX1R antag-2	TAAR1 antag	GPR7 antag	TAAR1 ag	CHO parental Ca
O=C1Nc2ccccc2-n2nnnc2C1N1CCN(c2ccc(C(F)(F)F)cc2[N+](=O)[O-])CC1 (stereo not given)	.	.	-14	.	29	.
O=C(CCCC1=NS(=O)(=O)c2ccccc2N1)N1CCN(c2ccccc2)CC1	-3	5	15	-17	14	-22
Cc1ccc(N=Cc2c(O)c3ccccc3oc2=O)c(C)c1	-9	2	-21	-13	0	-8
CCCCOc1ccc(S(=O)(=O)NC(=O)C2(C)CCN2C(=O)c2c(C)noc2C)cc1 (stereo not given)	.	.	10	.	0	.
C[C@@H]1CN(C(=O)OC(C)(C)C)CCN1c1ccc(N2CC[C@@H](O)C2)c(C#N)c1	.	.	-1	.	6	.
COC(=O)c1ccc(NC(=S)NC(=O)c2c(-c3ccccc3)noc2C)cc1	-19	24	0	-6	3	-10
COc1cccc(NC(=O)c2cc3cccc(OC)c3o/c2=N\O)c1	40*	93*	.	-19	.	16
CCN1CCN(Cc2ccc(NC(=O)c3cc(NC(=O)c4cc5cccc(OC)c5o4)cc(OC)c3)cc2C(F)(F)F)CC1	-19	21	59*!	.	11	-3
N#Cc1cc2ccccc2nc1SCc1ccccn1	18	49*	13	15	34	1
COC(=O)[C@]12C[C@H](CC(=O)NCC3CCCCC3)C(=O)N(CCc3ccc(OC)c(OC)c3)C1=C[C@H](C(C)(C)C)O[C@@H]2C	.	.	-5	.	-2	.
c1ccc(-c2cc(CSc3nc4ccccc4[nH]3)on2)cc1	75*	89*	37	-8	10	44*
COCc1cc(N2CCN(C(=O)OC(C)(C)C)C[C@H]2C)ccc1N1CCS(=O)(=O)CC1	.	.	9	.	2	.
CCCCN(C(=O)c1ccc([N+](=O)[O-])s1)c1c(N)n(CC(C)C)c(=O)[nH]c1=O	-8	29	-9	.	0	-1
Cc1ccc(C(=O)OCC(=O)Nc2c(C)n(C)n(-c3ccccc3)c2=O)cc1[N+](=O)[O-]	-16	16	-8	-4	6	-1
Fc1ccc([C@@H]2CCNC[C@H]2COc2ccc3c(c2)OCO3)cc1	14	9	5	32*	20	-5
O=C(Nc1cccc2ncccc12)c1ccc([N+](=O)[O-])o1	0	70*	-12	0	1	4
CCn1c2ccccc2c2cc(NC(=O)c3ccc(Br)o3)ccc21	48*	85*	5	19	1	-7
COC(=O)C1C(c2ccc(N(C)C)cc2)C(C(=O)OC)S(=O)(=O)CS1(=O)=O (stereo not given)	-8	8	0	-3	2	-4
COc1cccc(COC(=O)Nc2ccccc2)c1OC	.	.	-14	.	-1	.
Clc1ccc(CON/C=N/c2ncnc3sccc23)c(Cl)c1	-9	45*	24	-13	6	23
COc1cccc(NC2=Nc3cccc4cccc2c34)c1	-20	72*	-5	-5	7	-29
CCCOc1nc2c(c(=O)n(C)c(=O)n2C)n1Cc1cccc2ccccc12	68*	15	12	-9	25	39*
CCCCc1c(-c2ccccc2OC)ncn1CCc1ccccc1OC	.	.	28	.	48*	.
COc1cc(/C=C/C(=O)OCC(=O)N(CC(C)C)c2c(N)n(Cc3ccccc3)c(=O)[nH]c2=O)ccc1O	.	.	49*	.	25	.
CCOC(=O)C1CCCN(C2CC(=O)N(c3cccc(C(F)(F)F)c3)C2=O)C1 (stereo not given)	-15	9	44	-19	43*	-6
SMILES	OX1R antag-1	OX1R antag-2	TAAR1 antag	GPR7 antag	TAAR1 ag	CHO parental Ca
CCOc1ccccc1N(CC(=O)Nc1ccc(OC)cc1OC)S(=O)(=O)c1ccccc1	-8	50*	-32	4	-2	0
Oc1ccc(C2=NN(c3ccccc3)C(c3ccc(F)cc3)C2)cc1 (stereo not given)	5	17	-1	-18	2	58*
COc1ccc(-c2nc(CS(=O)CC(=O)NCCc3ccc(OC)c(OC)c3)c(C)o2)cc1 (stereo not given)	-22	9	3	-11	-1	-2
CSC1=Nc2ccccc2N=C(N2CCCC2)C1	.	.	0	.	0	.
COC(=O)c1ccc(/C=C(\C#N)c2ccccn2)cc1	-23	45	4	2	15	-12
COc1cc(/C=N/NC(=O)c2cc3c(ccc4ccccc43)o2)cc(OC)c1O	7	53*	33	5	9	-9
COc1ccc(NS(=O)(=O)c2cccc(C(=O)OCC(=O)Nc3cc(C)on3)c2)cc1	-16	28	-1	10	6	-16
CCOc1ccc(Nc2nc(Cc3nnc(SCC(=O)c4ccc(C)c(C)c4)o3)cs2)cc1	7	56	29	-2	1	29*
CCCc1c(-c2ccccc2OC)ncn1CCc1ccccc1OC	.	.	21	.	32	.
COc1ccc(Br)cc1/C=N/NC(=O)CN1CCCCC1	-8	20	-16	28	3	-23
Nc1nc(CSC(=S)N2CCOCC2)nc(Nc2ccccc2)n1	17	69*	-1	-10	0	-13
Cc1c(/C=N/NC(=O)c2sc3ccccc3c2Cl)cnn1C	-19	48*	13	-3	7	-13
COc1ccc(C2(C(=O)NCCc3ccccc3)CCCC2)cc1OC	-21	8	.	29	.	-9
O=C(NCc1ccccc1)[C@H]1CCCN1C(=O)[C@H]1CCCN1C(=O)c1ccc(Cl)cc1	.	.	-12	.	1	.
Cc1c(/C=N/NC(=O)c2cccnc2)c2ccccn2c1C(=O)c1ccc(F)cc1	-21	-3	.	-9	.	-6
Cn1c(=O)c2c(-c3ccccc3)n(-c3ccccc3Br)cc2n(C)c1=O	.	.	53*	.	7	.
COc1cc(F)ccc1Oc1cccc2c1S(=O)(=O)N(C1CC1)C[C@@H](COCc1ccccc1)O2	.	.	-3	.	0	.
NC(=O)[C@@H]1CCCNc2c(F)cc([N+](=O)[O-])cc2C(=O)N[C@@H](CCC(=O)O)C(=O)N[C@@H](CO)C(=O)N1	6	60*	-8	-11	8	-2
O=C(Nc1ccc2cn[nH]c2c1)c1c(Cl)cccc1Cl	8	10	1	5	1	-6
O=C(O)CCC(=O)N1CCN(S(=O)(=O)c2cccs2)CC1	0	0	-12	-21	0	-1
O=c1[nH]nc(-c2ccc(NCCO)c([N+](=O)[O-])c2)c2ccccc12	-7	41*	-1	-1	0	10
COc1ccc(Cl)cc1NC(=O)CCN1C(=O)C2C3C=CC(C4CC34)C2C1=O (stereo not given)	-34	41	-9	2	1	-29

From PubChem BioAssay
